# Measured values: ChEMBL document CHEMBL1151949, “Alkaloids from the roots of Stemona aphylla” (2009)
# Experiments:
# Assay type in all cases: functional
# [1] = tested on: Candida albicans; assay: Antimicrobial activity against Candida albicans ATCC 90028 after 24 hrs by broth dilution technique; settings: ATCC 90028, 24 h
# In short: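 Broth dilution in trypticase soy broth, series from 500 to 1.95 µg/mL. Incubation at 37 °C for 24 h. MIC taken as lowest concentration with no visible growth. Amphotericin B served as antifungal positive control.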
# [2] = tested on: Plutella xylostella; assay: Insecticidal activity against Plutella xylostella treated as topical application
# [3] = tested on: Staphylococcus aureus; assay: Antimicrobial activity against Staphylococcus aureus ATCC 25923 after 24 hrs by broth dilution technique
# In short: (§1)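 Serial dilutions in trypticase soy broth spanning 500 to 1.95 µg/mL, tested by broth dilution; tubes incubated 37 °C for 24 h. MIC taken as lowest concentration tube with no visible organism growth. Gentamycin served as antibacterial positive control.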
# [4] = tested on: Pseudomonas aeruginosa; assay: Antimicrobial activity against Pseudomonas aeruginosa ATCC 27853 after 24 hrs by broth dilution technique; in short: as §1
# [5] = tested on: Escherichia coli; assay: Antimicrobial activity against Escherichia coli ATCC 25922 after 24 hrs by broth dilution technique; in short: as §1
compound,measurement,setting,value
C[C@@H]1[C@H](O)[C@@H](C)/C=C/C=C/C=C/C=C/C=C/C=C/C=C/[C@H](O[C@@H]2O[C@H](C)[C@@H](O)[C@H](N)[C@@H]2O)C[C@@H]2O[C@](O)(C[C@@H](O)C[C@@H](O)[C@H](O)CC[C@@H](O)C[C@@H](O)CC(=O)O[C@H]1C)C[C@H](O)[C@H]2C(=O)O [AMPHOTERICIN B],MFC,[1],0.7 µg/mL
CNC(=O)ON=C(C)SC [METHOMYL],LC50,[2],1840 µg/mL
C[C@@H]1C[C@H](C[C@@H](C)[C@H]2CCCCN3CCC[C@@H]23)OC1=O [STEMAPHYLLINE],MBC,"[3]; ATCC 25923, 24 h",250 µg/mL
same,MIC,"[3]; ATCC 25923, 24 h",125 µg/mL
same,MFC,[1],125 µg/mL
same,MIC,[1],125 µg/mL
same,MBC,"[4]; ATCC 27853, 24 h",125 µg/mL
same,MIC,"[4]; ATCC 27853, 24 h",62.5 µg/mL
same,MBC,"[5]; ATCC 25922, 24 h",125 µg/mL
same,MIC,"[5]; ATCC 25922, 24 h",62.5 µg/mL
same,LC50,[2],1820 µg/mL
GENTAMICIN,MBC,[3],22.5 µg/mL
same,MIC,[3],5.62 µg/mL
same,MBC,[4],1.46 µg/mL
same,MIC,[4],0.35 µg/mL
same,MBC,[5],5.62 µg/mL
same,MIC,[5],5.62 µg/mL
